Experiment [1] addresses T1, Type-2 angiotensin II receptor (Rattus norvegicus, UniProt P35351).
T1 sequence (P35351 whole entry): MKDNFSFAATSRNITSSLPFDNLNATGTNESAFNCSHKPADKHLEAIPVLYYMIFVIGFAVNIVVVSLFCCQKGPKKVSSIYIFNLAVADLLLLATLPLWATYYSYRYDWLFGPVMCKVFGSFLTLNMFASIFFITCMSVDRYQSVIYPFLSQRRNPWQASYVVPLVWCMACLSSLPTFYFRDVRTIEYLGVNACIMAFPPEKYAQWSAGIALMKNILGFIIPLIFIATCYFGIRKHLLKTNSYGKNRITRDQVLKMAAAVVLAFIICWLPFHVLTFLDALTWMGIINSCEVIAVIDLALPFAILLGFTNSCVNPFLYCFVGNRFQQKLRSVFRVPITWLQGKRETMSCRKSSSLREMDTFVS
The experiment can be described thus: In vitro inhibitory activity against angiotensin II rat midbrain AT2 receptor using radioligand [125I]-Sar Ile-AII. Put shortly: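 Dithiothreitol ([…]) was added to the assay mixture to abolish residual AT1 binding. Tubes were run in duplicate, and IC50 came from nonlinear regression of displacement curves.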

For experiment [2], the target named is T2, Type-1 angiotensin II receptor (Oryctolagus cuniculus, UniProt P34976).
T2 sequence (P34976 whole entry): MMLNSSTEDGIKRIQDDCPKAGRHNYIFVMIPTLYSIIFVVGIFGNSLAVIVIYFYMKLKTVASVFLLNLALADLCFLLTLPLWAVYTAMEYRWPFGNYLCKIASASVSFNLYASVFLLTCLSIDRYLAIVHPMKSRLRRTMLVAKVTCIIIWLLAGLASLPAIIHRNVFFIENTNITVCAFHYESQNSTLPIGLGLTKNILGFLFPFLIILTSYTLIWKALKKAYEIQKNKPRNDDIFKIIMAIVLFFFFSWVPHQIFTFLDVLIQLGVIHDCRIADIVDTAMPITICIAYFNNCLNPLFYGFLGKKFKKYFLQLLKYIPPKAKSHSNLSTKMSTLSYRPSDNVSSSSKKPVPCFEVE
In words: In vitro inhibitory activity against angiotensin II rabbit aorta AT1 receptor using radioligand [125I]-Sar Ile-AII. Format: tissue-based.

Each structure is given as a SMILES string. Some results are limits rather than exact numbers.

Consider 47 molecules from ChEMBL document CHEMBL1127442, “Triazolinone biphenylsulfonamide derivatives as orally active angiotensin II antagonists with potent AT1 receptor affinity and enhanced AT2 affinity” (J Med Chem, 1994).

The IC50 is the midpoint of a concentration-inhibition curve.

Turning to `CCCCc1nn(-c2ccccc2C(F)(F)F)c(=O)n1Cc1ccc(-c2ccccc2S(=O)(=O)NC(=O)c2oc3ccccc3c2C)cc1`, the half-maximal inhibitory concentration (IC50) in experiment [1] was 0.13 µM; in experiment [2] it was 0.00043 µM.

On to `CCCCc1nn(C(C)C)c(=O)n1Cc1ccc(-c2ccccc2S(=O)(=O)NC(=O)c2ccccc2)cc1`, for which the values for the IC50 in experiment [1] and in experiment [2] were 4.6 µM and 0.007 µM, respectively. On the same counts, the results for `CCCCc1nn(-c2ccccc2C(F)(F)F)c(=O)n1Cc1ccc(-c2ccccc2S(=O)(=O)NC(=O)C2(C)SCCS2)cc1` are 0.08 µM and 0.00022 µM. On to `CCCCc1nn(-c2ccccc2C(F)(F)F)c(=O)n1Cc1ccc(-c2ccccc2S(=O)(=O)NC(=O)c2cc(Cl)sc2Cl)cc1`, for which the IC50 was determined as 0.087 µM in experiment [1] and 0.0026 µM in experiment [2]. For `CCCCc1nn(-c2ccccc2C(F)(F)F)c(=O)n1Cc1ccc(-c2ccccc2S(=O)(=O)NC(=O)NC(C)C)cc1`, in that order: 0.3 µM and 0.0011 µM. On the same counts, the results for `CCCCc1nn(-c2ccccc2C(F)(F)F)c(=O)n1Cc1ccc(-c2ccccc2S(=O)(=O)NC(=O)c2c(C)cccc2C)cc1` are 0.19 µM and 0.0059 µM. On the same counts, the results for `CCCCc1nn(-c2ccccc2C(F)(F)F)c(=O)n1Cc1ccc(-c2ccccc2S(=O)(=O)NC(=O)C2CCCCC2)cc1` are 0.16 µM and 0.00015 µM. Regarding `CCCCc1nn(-c2ccccc2C(F)(F)F)c(=O)n1Cc1ccc(-c2ccccc2S(=O)(=O)NC(=O)c2ccc(Cl)s2)cc1`, the 50% inhibitory concentration (IC50) amounted to 0.26 µM in experiment [1] and 0.0013 µM in experiment [2]. For the molecule `CCCCc1nn(-c2ccccc2C(F)(F)F)c(=O)n1Cc1ccc(-c2ccccc2S(=O)(=O)NC(=O)c2ccoc2)cc1`, the figures for the IC50 in experiment [1] and in experiment [2] were 0.7 µM and 0.0039 µM, respectively.

Regarding `CCCCc1nn(CC(C)(C)C)c(=O)n1Cc1ccc(-c2ccccc2S(=O)(=O)NC(=O)c2ccccc2)cc1`, the IC50 in experiment [1] is 2.3 µM; in experiment [2], 0.0033 µM. On the same counts, the results for `CCCc1nn(-c2ccccc2C(F)(F)F)c(=O)n1Cc1ccc(-c2ccccc2S(=O)(=O)NC(=O)C2CC2)cc1` are 0.41 µM and 0.018 µM. For `CCCCc1nn(-c2ccccc2C(F)(F)F)c(=O)n1Cc1ccc(-c2ccccc2NS(=O)(=O)C(F)(F)F)cc1`, in that order: 5.5 µM and 0.0018 µM.

`CCCCc1nn(-c2ccccc2C(F)(F)F)c(=O)n1Cc1ccc(-c2ccccc2S(=O)(=O)NC(=O)Cc2ccccc2)cc1`: the half-inhibitory concentration (IC50) in experiment [1] is 0.24 µM; in experiment [2] it was 0.0016 µM. For `CCCCc1nn(-c2ccccc2C(F)(F)F)c(=O)n1Cc1ccc(-c2ccccc2S(=O)(=O)NS(=O)(=O)C(C)C)cc1`, the figures for the IC50 in experiment [1] and in experiment [2] were 3.6 µM and 0.00016 µM, respectively. Regarding `CCCc1nn(-c2ccccc2C(F)(F)F)c(=O)n1Cc1ccc(-c2ccccc2S(=O)(=O)NC(=O)c2ccccc2)cc1`, the IC50 in experiment [1] was 0.52 µM; in experiment [2], 0.013 µM. Turning to `CCCCc1nn(-c2ccccc2C(F)(F)F)c(=O)n1Cc1ccc(-c2ccccc2S(=O)(=O)NC(=O)C2CC2C)cc1` (centres undefined), the figures for the IC50 in experiment [1] and in experiment [2] were 0.12 µM and 0.00056 µM, respectively.

Take `CCCCc1nn(-c2ccccc2C(F)(F)F)c(=O)n1Cc1ccc(-c2ccccc2S(=O)(=O)NC(=O)CCOC)cc1`: the concentration for half-maximal inhibition (IC50) is 0.27 µM in experiment [1] and 0.002 µM in experiment [2]. On the same counts, the results for `CCCCc1nn(-c2ccccc2C(F)(F)F)c(=O)n1Cc1ccc(-c2ccccc2S(=O)(=O)Nc2ccc([N+](=O)[O-])cc2)cc1` are 5.2 µM and 0.078 µM. On the same counts, the results for `CCCCc1nn(-c2ccccc2C(F)(F)F)c(=O)n1Cc1ccc(-c2ccccc2S(=O)(=O)NC(=O)C(C)(C)C)cc1` are 0.16 µM and 0.0013 µM. For the molecule `CCCCc1nn(-c2c(Cl)cccc2Cl)c(=O)n1Cc1ccc(-c2ccccc2S(=O)(=O)NC(=O)c2ccccc2)cc1`, the IC50 in experiment [1] came out at 0.5 µM; in experiment [2], 0.0026 µM. On the same counts, the results for `CCCCc1nn(-c2ccccc2C(F)(F)F)c(=O)n1Cc1ccc(-c2ccccc2S(=O)(=O)NC(=O)C2CCCCCC2)cc1` are 0.27 µM and 0.0003 µM. For `CCCCc1nn(-c2ccccc2C(F)(F)F)c(=O)n1Cc1ccc(-c2ccccc2S(=O)(=O)NC(=O)c2ccc(C)o2)cc1`, in that order: 0.15 µM and 0.0004 µM.

On to `CCCCc1nn(-c2ccccc2C(F)(F)F)c(=O)n1Cc1ccc(-c2ccccc2S(=O)(=O)NC(=O)c2cccc(Cl)c2)cc1`, for which the figures for the concentration for half-maximal inhibition (IC50) in experiment [1] and in experiment [2] were 0.15 µM and 0.0024 µM, respectively. On the same counts, the results for `CCCCc1nn(-c2ccccc2C(F)(F)F)c(=O)n1Cc1ccc(-c2ccccc2S(=O)(=O)NC(=O)c2ocnc2C)cc1` are 0.035 µM and 0.0011 µM. `CCCCc1nn(-c2ccccc2Cl)c(=O)n1Cc1ccc(-c2ccccc2S(=O)(=O)NC(C)(C)C)cc1` displayed a concentration for half-maximal inhibition (IC50) in experiment [1] of 11 µM. In the case of `CCCCc1nn(-c2ccccc2C(F)(F)F)c(=O)n1Cc1ccc(-c2ccccc2S(=O)(=O)NC(=O)c2cc(C)oc2C)cc1`, the IC50 in experiment [1] turned out to be 0.31 µM; in experiment [2], 0.001 µM. On the same counts, the results for `CCCCc1nn(-c2ccccc2C(F)(F)F)c(=O)n1Cc1ccc(-c2ccccc2S(=O)(=O)Nc2nc3ccccc3o2)cc1` are 0.7 µM and 0.0052 µM. Consider `CCCCc1nn(-c2ccccc2C(F)(F)F)c(=O)n1Cc1ccc(-c2ccccc2S(=O)(=O)NC(=O)CCCCCN)cc1`, for which the IC50 in experiment [1] came out at 0.1 µM; in experiment [2], 0.0013 µM. `CCCCc1nn(-c2ccccc2Cl)c(=O)n1Cc1ccc(-c2ccccc2S(=O)(=O)NC(C)=O)cc1` showed a concentration for half-maximal inhibition (IC50) in experiment [1] of more than 1 µM. Regarding `CCCCc1nn(-c2ccccc2C(F)(F)F)c(=O)n1Cc1ccc(-c2ccccc2S(=O)(=O)NC(=O)C2CC2)cc1`, the IC50 was determined as 0.11 µM in experiment [1] and 0.0015 µM in experiment [2]. For `CCCCc1nn(-c2ccccc2C(F)(F)F)c(=O)n1Cc1ccc(-c2ccccc2S(=O)(=O)NC(=O)c2ccccc2C(F)(F)F)cc1`, in that order: 0.22 µM and 0.00027 µM.

In the case of `CCCCc1nn(-c2ccccc2C(F)(F)F)c(=O)n1Cc1ccc(-c2ccccc2S(=O)(=O)NC(=O)c2ccccc2OC)cc1`, the 50% inhibitory concentration (IC50) in experiment [1] is 0.072 µM; in experiment [2], 0.00041 µM. As for `CCCCc1nn(-c2ccccc2C(F)(F)F)c(=O)n1Cc1ccc(-c2ccccc2S(=O)(=O)NC(=O)c2ccc(C)s2)cc1`, the values for the 50% inhibitory concentration (IC50) in experiment [1] and in experiment [2] were 0.19 µM and 0.00064 µM, respectively. On to `CCCCc1nn(-c2ccccc2Cl)c(=O)n1Cc1ccc(-c2ccccc2S(N)(=O)=O)cc1`, for which the IC50 stood at 24 µM in experiment [1] and 0.82 µM in experiment [2]. `CCCCc1nn(-c2ccccc2C(F)(F)F)c(=O)n1Cc1ccc(-c2ccccc2S(=O)(=O)NC(=O)c2ccc(Br)o2)cc1`: the IC50 in experiment [1] amounted to 0.17 µM; in experiment [2], 0.0004 µM. For `CCCCOC(=O)NS(=O)(=O)c1ccccc1-c1ccc(Cn2c(CCCC)nn(-c3ccccc3C(F)(F)F)c2=O)cc1`, in that order: 0.19 µM and 0.00059 µM. Turning to `CCCCc1nn(-c2ccccc2C(F)(F)F)c(=O)n1Cc1ccc(-c2ccccc2S(=O)(=O)NC(=O)c2ccc(C#N)cc2)cc1`, the half-maximal inhibitory concentration (IC50) turned out to be 0.4 µM in experiment [1] and 0.00076 µM in experiment [2]. For `CCCCc1nn(-c2ccccc2C(F)(F)F)c(=O)n1Cc1ccc(-c2ccccc2S(=O)(=O)NC(=O)CCC2CCCC2)cc1`, in that order: 0.72 µM and 0.0012 µM. On the same counts, the results for `CCCCc1nn(-c2ccccc2C(F)(F)F)c(=O)n1Cc1ccc(-c2ccccc2S(=O)(=O)NC(=O)C2CC3CCC2C3)cc1` (centres undefined) are 0.1 µM and 0.00039 µM. As for `CCCCc1nn(-c2ccccc2C(F)(F)F)c(=O)n1Cc1ccc(-c2ccccc2S(=O)(=O)NC(=O)c2cc(Cl)ccc2Cl)cc1`, the half-maximal inhibitory concentration (IC50) in experiment [1] came to 0.026 µM; in experiment [2], 0.00048 µM. Take `CCCCc1nn(-c2ccccc2C(F)(F)F)c(=O)n1Cc1ccc(-c2ccccc2S(=O)(=O)NC(=O)C2CCOC2)cc1` (centres undefined): the IC50 was 0.28 µM in experiment [1] and 0.0028 µM in experiment [2]. For `CCCCc1nn(-c2ccccc2C(F)(F)F)c(=O)n1Cc1ccc(-c2ccccc2S(=O)(=O)NC(=O)c2sccc2Br)cc1`, in that order: 0.043 µM and 0.00072 µM. For `CCCCc1nn(-c2ccccc2C(F)(F)F)c(=O)n1Cc1ccc(-c2ccccc2S(=O)(=O)NC(=O)C2SCCS2)cc1`, in that order: 0.035 µM and 0.00035 µM. For `CCCCc1nn(-c2ccccc2C(F)(F)F)c(=O)n1Cc1ccc(-c2ccccc2S(=O)(=O)NC(=O)C2CCCO2)cc1` (centres undefined), in that order: 0.18 µM and 0.0043 µM. In the case of `CCCCc1nc(Cl)c(C(=O)O)n1Cc1ccc(-c2ccccc2-c2nn[nH]n2)cc1` [CARBOXYLIC ACID METABOLITE], the IC50 in experiment [1] is more than 50 µM. As for `CCCCc1nn(-c2ccccc2C(F)(F)F)c(=O)n1Cc1ccc(-c2ccccc2S(=O)(=O)NC(=O)c2cc3ccccc3o2)cc1.CCOCC`, the IC50 in experiment [2] was 0.00017 µM. In the case of `CCCCc1nn(-c2ccccc2Cl)c(=O)n1Cc1ccc(-c2ccccc2S(=O)(=O)NC(=O)C(F)(F)F)cc1`, in experiment [1], the IC50 amounted to 0.45 µM.
